Reference: ChEMBL document CHEMBL3259627, “Allosteric inhibition of human factor XIa: discovery of monosulfated benzofurans as a class of promising inhibitors” (J Med Chem, 2014)
The source made the active and inactive calls. No cut-off for these calls is given here.

Assays:
Coagulation factor XI [1] = target: T1, Coagulation factor XI (Homo sapiens, UniProt P03951); experiment: Inhibition of full-length human factor-11a-mediated S-2366 hydrolysis preincubated for 10 mins followed by substrate addition by spectrophotometric analysis relative to control
How it was run: (§1)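 Dose-response run in the same Tris pH 7.4 buffer with NaCl, PEG8000 and Tween80. Serial 2/3 or 5/6 inhibitor dilutions were preincubated 10 min at 37 °C with fXIa (0.765 nM final). S-2366 was then added (330 μM final) and the initial A405 rate read. Residual activity versus log[I] was fitted to a logistic equation for IC50, Hill slope, YM and Y0. At least two measurements; ± SD.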

Coagulation factor XI [2] = target: T1, Coagulation factor XI; experiment: Inhibition of full-length human factor-11a-mediated S-2366 hydrolysis preincubated for 10 mins followed by substrate addition by spectrophotometric analysis; how it was run: as §1
Coagulation factor XI [3] = target: T1, Coagulation factor XI; experiment: Inhibition of full-length human factor-11a-mediated S-2366 hydrolysis assessed as reduction in residual activity at 300 uM preincubated for 10 mins followed by substrate addition by spectrophotometric analysis relative to control
How it was run: (§2)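 Single-point screen: inhibitor (300 μM final) incubated with fXIa (0.765 nM final) in 0.05 M Tris-HCl pH 7.4, 0.15 M NaCl, 0.1% PEG8000, 0.02% Tween80, 10 min at 37 °C. S-2366 then added (330 μM final) and the initial rate taken from A405 rise (<10% conversion). Residual activity (%) is the rate ratio with versus without inhibitor. At least duplicate; mean ± SD.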

Coagulation factor XI [4] = target: T1, Coagulation factor XI; experiment: Activation of full-length human factor-11a-mediated S-2366 hydrolysis at 300 uM preincubated for 10 mins followed by substrate addition by spectrophotometric analysis relative to control; parameters: scale not given: the % may be the effect or the level left; how it was run: as §2
Coagulation factor XI [5] = target: T1, Coagulation factor XI; experiment: Binding affinity to fluorescein-EGR-labeled human factor-11a by fluorescence spectroscopic analysis
How it was run: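 fXIa active-site labeled with fluorescein-EGR (74 nM) in Tris pH 7.4 buffer without Tween80 at 37 °C. Excitation at 480 nm, emission recorded at 522 nm during ligand titration. ΔF/F0 versus ligand concentration was fitted to a quadratic binding equation to give the dissociation constant.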

Coagulation factor XI [6] = target: T1, Coagulation factor XI; experiment: Inhibition of full-length human factor-11a-mediated S-2366 hydrolysis at 300 uM preincubated for 10 mins followed by substrate addition by spectrophotometric analysis relative to control; how it was run: as §2
Coagulation factor XI [7] = target: T1, Coagulation factor XI; experiment: Inhibition of human factor-11a catalytic domain-mediated S-2366 hydrolysis preincubated for 10 mins followed by substrate addition by spectrophotometric analysis
How it was run: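 Recombinant fXIa catalytic domain (0.765 nM final) in 0.05 M Tris-HCl pH 7.4, 0.15 M NaCl, 0.1% PEG8000, 0.02% Tween80. Incubated 10 min at 37 °C with serial inhibitor dilutions (2/3 or 5/6 decrements), then S-2366 added to 330 μM final. Initial A405 rate gives residual activity; IC50 from logistic fit versus log[I]; at least two measurements.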

Coagulation factor XI [8] = target: T1, Coagulation factor XI

T1 sequence (P03951 19-387 limits assumed): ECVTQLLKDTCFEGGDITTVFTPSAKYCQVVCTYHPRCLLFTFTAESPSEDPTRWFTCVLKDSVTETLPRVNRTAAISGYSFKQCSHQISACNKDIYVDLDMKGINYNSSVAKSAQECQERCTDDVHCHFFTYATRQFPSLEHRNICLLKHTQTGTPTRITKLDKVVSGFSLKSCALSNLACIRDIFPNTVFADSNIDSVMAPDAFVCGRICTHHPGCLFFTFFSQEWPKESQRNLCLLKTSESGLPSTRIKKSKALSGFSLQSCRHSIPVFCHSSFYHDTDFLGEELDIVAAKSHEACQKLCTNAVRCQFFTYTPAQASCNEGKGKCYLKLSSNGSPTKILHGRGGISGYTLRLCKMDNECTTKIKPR
T1 sequence (P03951 388-625 limits assumed): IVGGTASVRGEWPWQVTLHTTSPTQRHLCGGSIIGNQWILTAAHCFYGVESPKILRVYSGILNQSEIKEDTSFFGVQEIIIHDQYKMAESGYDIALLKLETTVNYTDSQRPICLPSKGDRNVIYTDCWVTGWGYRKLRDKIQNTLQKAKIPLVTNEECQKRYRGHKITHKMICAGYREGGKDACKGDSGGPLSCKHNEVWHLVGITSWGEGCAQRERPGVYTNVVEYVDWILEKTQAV

Structure (SMILES) | Efficacy (Coagulation factor XI [1]) | IC50 (Coagulation factor XI [2]) | Activity (Coagulation factor XI [3]) | also measured
CCOC(=O)c1c(C)oc2cc(OC)c(OCc3oc4cc(OC)c(OCc5oc6cc(OC)c(OS(=O)(=O)O)cc6c5C(=O)OCC)cc4c3C(=O)OCC)cc12 | 100% | 6.4 µM | > 50% | –
CCOC(=O)C1Cc2cc(OS(=O)(=O)O)c(OS(=O)(=O)O)cc2CN1C(=O)c1ccc(OS(=O)(=O)O)c(OS(=O)(=O)O)c1 (stereo unspecified) | – | – | – | Activity (Coagulation factor XI [4]): 20%
C=CCOC(=O)c1c(C)oc2cc(OC)c(OCc3oc4cc(OC)c(OCc5oc6cc(OC)c(OS(=O)(=O)O)cc6c5C(=O)OCC)cc4c3C(=O)OCC)cc12 | 100% | 29.9 µM | > 50% | –
O=C(c1cc(OS(=O)(=O)O)c(OS(=O)(=O)O)c(OS(=O)(=O)O)c1)N1CCc2cc(OS(=O)(=O)O)c(OS(=O)(=O)O)cc2C1 | – | – | – | Activity (Coagulation factor XI [4]): 20%
CCOC(=O)c1c(C)oc2cc(OC)c(OCc3oc4cc(OC)c(OCc5oc6cc(OC(C)C)c(OS(=O)(=O)O)cc6c5C(=O)OCC)cc4c3C(=O)OCC)cc12 | 100% | 47.2 µM | > 50% | –
O=C(O)C1Cc2cc(OS(=O)(=O)O)c(OS(=O)(=O)O)cc2CN1C(=O)c1cc(OS(=O)(=O)O)c(OS(=O)(=O)O)c(OS(=O)(=O)O)c1 (stereo unspecified) | – | – | – | Activity (Coagulation factor XI [4]): 20%
O=C(Nc1ccc(OS(=O)(=O)O)cc1)c1cccc(N2C(=O)c3ccc(C(=O)Nc4ccc(OS(=O)(=O)O)cc4)cc3C2=O)c1 | 100% | 122 µM | > 50% | –
CCOC(=O)c1c(C)oc2cc(OC)c(OCc3oc4cc(OC)c(OCc5oc6cc(OS(=O)(=O)O)c(OC)cc6c5C(=O)OCC)cc4c3C(=O)OCC)cc12 | – | – | – | inhibition (Coagulation factor XI [6]): inactive
CCOC(=O)c1c(C)oc2cc(OC)c(OCc3oc4cc(OC)c(OCc5oc6cc(OCC)c(OS(=O)(=O)O)cc6c5C(=O)OCC)cc4c3C(=O)OCC)cc12 | 100% | 0.82 µM | > 50% | IC50 (Coagulation factor XI [7]): 49 µM; KSV (Coagulation factor XI [8]): 2.3; Kd (Coagulation factor XI [5]): 1.2 µM
O=C(c1cc(OS(=O)(=O)O)cc(OS(=O)(=O)O)c1)N1CCc2cc(OS(=O)(=O)O)c(OS(=O)(=O)O)cc2C1 | – | – | – | Activity (Coagulation factor XI [4]): 20%
CCOC(=O)c1c(C)oc2cc(OC)c(OCc3oc4cc(OC)c(OCc5oc6cc(OC)c(OS(=O)(=O)O)cc6c5C(=O)OC)cc4c3C(=O)OCC)cc12 | 100% | 14.9 µM | > 50% | –
N#Cc1c(SCC(=O)c2cccc(OS(=O)(=O)O)c2OS(=O)(=O)O)nc([N+](=O)[O-])c(C#N)c1-c1ccc(Oc2ccccc2)cc1 | 100% | 109 µM | > 50% | –
CCOC(=O)c1c(C)oc2cc(OCc3oc4cc(OC)c(OS(=O)(=O)O)cc4c3C(=O)OCC)c(OC)cc12 | – | – | – | inhibition (Coagulation factor XI [6]): inactive

Now from value to compound, other results behind:

Efficacy (Coagulation factor XI [1]) | IC50 (Coagulation factor XI [2]) | Activity (Coagulation factor XI [3]) | Structure (SMILES) | also measured
100% | 29.9 µM | > 50% | CCOC(=O)c1c(COc2cc3c(C(=O)O)c(C)oc3cc2OC)oc2cc(OC)c(OCc3oc4cc(OC)c(OS(=O)(=O)O)cc4c3C(=O)OCC)cc12 | –
100% | 7.5 µM | > 50% | CCOC(=O)c1c(C)oc2cc(OC)c(OCc3oc4cc(OCC)c(OS(=O)(=O)O)cc4c3C(=O)OCC)cc12 | Kd (Coagulation factor XI [5]): 4.5 µM
100% | 99 µM | > 50% | CCOC(=O)c1c(C)oc2cc(OC)c(OCc3oc4cc(OC)c(OCc5oc6cc(OC)c(OCc7oc8cc(OC)c(OS(=O)(=O)O)cc8c7C(=O)OCC)cc6c5C(=O)OCC)cc4c3C(=O)OCC)cc12 | –
100% | 9.7 µM | > 50% | COC(=O)c1c(C)oc2cc(OC)c(OCc3oc4cc(OC)c(OS(=O)(=O)O)cc4c3C(=O)OC)cc12 | –
100% | 384 µM | – | CCOC(=O)c1c(COc2cc3c(C(=O)OCC)c(COc4cc5c(C(=O)O)c(C)oc5cc4OC)oc3cc2OC)oc2cc(OC)c(O)cc12 | inhibition (Coagulation factor XI [6]): 50%
